According to PMC6857568 (Molecular Biology of the Cell, 2019):
One block for each substance: values may come before it.

What was measured:
[1] = system: taxol-stabilized Atto647N-labeled microtubules; test: Microtubule-binding by TIRF microscopy on taxol-stabilized microtubules; design: species or system pig
[2] = system: dynamic Alexa 647–labeled microtubules; test: Microtubule dynamics; assay type: biochemical, pig; conditions: vs MOCK
[3] = system: Alexa 647–labeled tubulin; test: Spontaneous microtubule nucleation assay; assay type: biochemical, pig; conditions: 100 nM, 5 min, 35°C; for microtubules nucleated de novo: ± SD, MOCK 0.6 ± 0.4
[4] = system: depolymerizing microtubule plus ends / intersecting microtubules; test: Outcome of depolymerizing plus end crossing an intersecting microtubule; assay type: biochemical, pig; conditions: for pulling events (in words): 50 or 100 nM (starPEG-(KA7)4-TAMRA); for pick-up of tubulin aggregates tracking depolymerizing plus ends: dynamic microtubule assay
Outline: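 Peptide was present in the dynamic-seed assay (14 µM Alexa 647 tubulin, GTP, 35°C). Dual-color time-lapse ran at one frame per 3 s. Peptide intensity at a crossing was the background-corrected integrated intensity of a five-pixel circle, taken in the frame where the depolymerizing plus end crossed the intersecting microtubule. Multiple-peak Gaussian fitting was used.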

[5] = system: dynamic Alexa 647–labeled microtubules; test: Bundling of dynamic microtubules; assay type: biochemical, pig; conditions: 50 or 100 nM starPEG-(KA7)4-TAMRA; 50 nM starPEG-(DA7)4-TAMRA; 35°C
Outline: (§1)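 Dynamic assay: biotinylated GMP-CPP pig tubulin seeds were bound to anti-biotin antibody, then given 14 µM Alexa 647 tubulin with 1 mM GTP, methylcellulose, casein and oxygen scavenger in PIPES pH 6.8. Peptide was present at the stated concentrations, at 35°C for up to 30 min. Dual-color time-lapse was one frame per 3 s; kymographs were analyzed manually.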

[6] = system: subtilisin-treated GMP-CPP/taxol double-stabilized microtubules; test: Binding to subtilisin-treated; design: species or system pig; conditions: C-termini removed
Outline: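 GMP-CPP microtubules were digested with 200 µg/ml subtilisin A in BRB80 plus 10 µM taxol for 1 h at 30°C, then stopped with 10 mM PMSF. Digestion was checked by SDS-PAGE. Brightly labeled (1:4) digested and dimly labeled (1:20) undigested microtubules shared one channel. Peptide binding was imaged by TIRF at 25°C in the stabilized-microtubule buffer.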

[7] = system: taxol-stabilized ATTO 647N-labeled microtubules; test: Single-molecule diffusion and track-switching on the microtubule lattice; assay type: binding, pig
Outline: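 Peptide at 1 nM was imaged on taxol microtubules at 25°C in BRB80. Recordings were 5-min continuous streams at 100-ms exposure (532 nm). Single molecules were tracked automatically (minimum 5 frames, maximum 3-frame break) and checked against kymographs. D came from MSD linear regression and from a covariance-based estimator weighted by trajectory length.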

[8] = system: dynamic Alexa 647–labeled microtubules; test: Tracking of microtubule ends on dynamic microtubules; assay type: biochemical, pig
Outline: as §1

[9] = system: depolymerizing microtubule plus ends / intersecting microtubules; test: Bending forces of pulled microtubules during pulling events; assay type: biochemical, pig; conditions: beam equation, deflection angle ≤30°, corrected force, mean ± SD, N = 11
[10] = system: overlaps of taxol-stabilized microtubules; test: Accumulation in overlaps of taxol-stabilized microtubules; assay type: binding, pig
[11] = system: rat kinesin-1 (rKin430-GFP); test: Kinesin-1 stepping; assay type: biochemical; conditions: 5 and 25 nM
Outline: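 GFP-tagged truncated rat kinesin-1 (1–430) ran on antibody-bound taxol microtubules with 1 mM ATP and peptide, at 25°C. Movies were 5 min at 100-ms exposure (488 nm), with a peptide snapshot beforehand. Landing rate, velocity, dwell time and run length were scored manually from kymographs. Gaussian and log-normal fits were applied; half-maxima of cumulative plots were reported.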

[12] = biological target: Atto647N-labeled microtubules of pig brain tubulin (pig) (UniProt Q2XVP4); test: TIRF microscopy binding assay
[13] = average, n = 19 tracking events, 35°C

microtubule binding ([1]; high nanomolar concentrations (i.e., >250 nM), charge-inverted control): does not show any microtubule binding
Substance: starPEG-(DA7)4-TAMRA
effect on microtubule dynamics (in words) ([2]; 50 nM): do not change microtubule dynamics compared with MOCK control | microtubules nucleated de novo [3]: 0.8 ± 1.0 MT per minute and field of view | pulling events (in words) [4]: none | pick-up of tubulin aggregates tracking depolymerizing plus ends [4]: not evident | microtubule bundling [5]: not in the presence of 50 nM starPEG-(DA7)4-TAMRA

saturation of microtubule binding ([1]; taxol-stabilized microtubules, BRB80, 25°C): ~200 nM | effect of subtilisin protease treatment on microtubule binding [6]: completely abolishes microtubule binding
Substance: starPEG-(KA7)4-TAMRA
diffusion coefficient (overall) ([7]; 25°C, BRB80): ~0.3 µm^2s^–1 | diffusion coefficient D (MSD) ([7]; mean square displacement, linear regression, mean ± SEM, N = 998, 1 nM, 25°C, BRB80): 0.33 ± 0.04 µm^2s^–1 | track-switching at microtubule intersections ([7]; single molecules, taxol-stabilized microtubules): able to switch their microtubule track at microtubule–microtubule intersections | tracking of growing microtubule plus end ([8]; after rescue event): unable to track the growing microtubule plus end | microtubule shortening during tracked depolymerization events [8, 13]: ~60% | microtubule-bound intensity lost during one depolymerization event [8, 13]: ~30% | minus-end tracking ([8]; dynamic microtubules): could not observe any minus-end-tracking event | concentration on remaining microtubule lattice by end-tracking ([8]; normalized intensity / normalized length): about twofold | effect on rescue frequency (in words) ([2]; 50 and 100 nM): 100 nM but not 50 nM starPEG-(KA7)4-TAMRA significantly reduces the rescue frequency | effect on growth velocity (in words) ([2]; 50 or 100 nM): increases the growth velocity significantly | microtubule nucleation (in words) [3]: robust nucleation is evident | microtubules nucleated de novo [3]: 9 ± 2.5 MT per minute and field of view | pulling events (in words) [4]: frequent pulling events | pick-up of tubulin aggregates tracking depolymerizing plus ends [4]: eventually picked up surface-associated tubulin aggregates that started to diffuse along the microtubule lattice and tracked depolymerizing plus ends | bending force during pulling events (mean) [9]: 4.2 ± 2.7 pN | microtubule bundling [5]: pronounced microtubule bundling | accumulation in microtubule overlaps (in words) ([10]; low density (5 nM)): preferentially binds to or accumulates in overlaps of taxol-stabilized microtubules | accumulation in microtubule overlaps (in words) ([10]; near a half-saturating concentration (25 nM)): this effect is lost | effect on kinesin-1 dwell time (in words) [11]: does not significantly affect the motor’s average dwell time | effect on kinesin-1 landing rate (in words) [11]: significantly decreases the landing rate of kinesin-1 in a concentration-dependent manner | effect on kinesin-1 run length (in words) [11]: nor the average motor run length | effect on kinesin-1 velocity (in words) [11]: slightly increased

Kd [12]: 30 nM | concentration at which saturation is reached [12]: 200 nM
Substance: starPEG-(KA7)4-TAMRA (designed binder)
